pEC50: −log10 of the molar value. The source made the active and inactive calls. The calls are words filed in the database; no cut-off is given here.
Tests used:
[1] = Cytotoxicity against mouse BA/F3 cells transfected with FLT3-ITD after 24 hrs by plate reader analysis in presence of IL3; details: BaF3, 24 h
[2] = target: Proto-oncogene tyrosine-protein kinase ROS (Homo sapiens) (UniProt P08922); test: Inhibition of ROS1 (unknown origin) transfected in mouse Ba/F3 cells at 5 uM after 24 hrs; assay type: cell-based; details: BaF3
BaF3 = test: Cytotoxicity against mouse BA/F3 cells transfected with […] at 1 uM after 24 hrs by plate reader analysis; assay type: functional, cell-based
[3] = target: Proto-oncogene tyrosine-protein kinase Src (Homo sapiens) (UniProt P12931); test: Inhibition of SRC (unknown origin) transfected in mouse Ba/F3 cells at 5 uM after 24 hrs; assay type: cell-based; details: BaF3
[4] = target: Leukocyte tyrosine kinase receptor (Homo sapiens) (UniProt P29376); test: Inhibition of LTK (unknown origin) transfected in mouse Ba/F3 cells at 5 uM after 24 hrs; assay type: cell-based; details: BaF3
[5] = target: T1, Megakaryocyte-associated tyrosine-protein kinase (Homo sapiens) (UniProt P42679); test: Inhibition of MATK1 (unknown origin) transfected in mouse Ba/F3 cells at 1 uM after 24 hrs; assay type: cell-based; details: BaF3
T1 sequence (whole entry): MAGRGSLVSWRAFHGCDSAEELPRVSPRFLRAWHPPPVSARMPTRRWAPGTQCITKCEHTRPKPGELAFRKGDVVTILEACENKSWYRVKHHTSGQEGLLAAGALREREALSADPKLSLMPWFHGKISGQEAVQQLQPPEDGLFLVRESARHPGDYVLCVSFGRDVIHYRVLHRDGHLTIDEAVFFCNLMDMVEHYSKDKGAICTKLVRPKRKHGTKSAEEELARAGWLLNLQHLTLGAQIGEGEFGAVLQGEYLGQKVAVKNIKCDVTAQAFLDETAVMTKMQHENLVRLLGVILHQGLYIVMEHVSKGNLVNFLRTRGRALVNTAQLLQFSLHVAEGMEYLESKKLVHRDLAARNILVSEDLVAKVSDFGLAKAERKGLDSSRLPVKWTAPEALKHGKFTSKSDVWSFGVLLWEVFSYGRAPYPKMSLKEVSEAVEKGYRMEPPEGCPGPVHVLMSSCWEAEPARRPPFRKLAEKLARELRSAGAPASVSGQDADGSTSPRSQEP

[6] = target: T2, Non-receptor tyrosine-protein kinase TNK1 (Homo sapiens) (UniProt Q13470); test: Inhibition of TNK1 (unknown origin) transfected in mouse Ba/F3 cells at 1 uM after 24 hrs; assay type: cell-based; details: BaF3
T2 sequence (whole entry): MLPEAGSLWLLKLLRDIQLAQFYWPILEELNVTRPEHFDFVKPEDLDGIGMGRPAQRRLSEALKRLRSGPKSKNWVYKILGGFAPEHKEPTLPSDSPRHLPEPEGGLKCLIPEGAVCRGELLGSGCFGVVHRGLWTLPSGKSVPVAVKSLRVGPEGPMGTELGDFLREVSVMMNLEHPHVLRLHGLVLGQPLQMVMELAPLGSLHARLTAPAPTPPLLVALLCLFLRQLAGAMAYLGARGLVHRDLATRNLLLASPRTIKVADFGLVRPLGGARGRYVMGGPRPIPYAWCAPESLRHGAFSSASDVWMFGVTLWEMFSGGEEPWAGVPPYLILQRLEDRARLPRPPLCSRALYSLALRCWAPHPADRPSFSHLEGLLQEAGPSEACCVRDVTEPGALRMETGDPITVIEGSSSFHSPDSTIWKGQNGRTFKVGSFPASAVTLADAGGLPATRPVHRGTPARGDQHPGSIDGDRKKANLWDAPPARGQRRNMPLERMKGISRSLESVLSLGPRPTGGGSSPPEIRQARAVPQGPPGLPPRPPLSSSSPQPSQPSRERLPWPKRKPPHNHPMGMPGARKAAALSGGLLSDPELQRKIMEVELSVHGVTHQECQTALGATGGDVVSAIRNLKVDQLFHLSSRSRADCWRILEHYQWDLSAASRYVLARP

[7] = target: T3, Ephrin type-A receptor 1 (Homo sapiens) (UniProt P21709); test: Inhibition of EPHA1 (unknown origin) transfected in mouse Ba/F3 cells at 1 uM after 24 hrs; assay type: cell-based; details: BaF3
T3 sequence (whole entry): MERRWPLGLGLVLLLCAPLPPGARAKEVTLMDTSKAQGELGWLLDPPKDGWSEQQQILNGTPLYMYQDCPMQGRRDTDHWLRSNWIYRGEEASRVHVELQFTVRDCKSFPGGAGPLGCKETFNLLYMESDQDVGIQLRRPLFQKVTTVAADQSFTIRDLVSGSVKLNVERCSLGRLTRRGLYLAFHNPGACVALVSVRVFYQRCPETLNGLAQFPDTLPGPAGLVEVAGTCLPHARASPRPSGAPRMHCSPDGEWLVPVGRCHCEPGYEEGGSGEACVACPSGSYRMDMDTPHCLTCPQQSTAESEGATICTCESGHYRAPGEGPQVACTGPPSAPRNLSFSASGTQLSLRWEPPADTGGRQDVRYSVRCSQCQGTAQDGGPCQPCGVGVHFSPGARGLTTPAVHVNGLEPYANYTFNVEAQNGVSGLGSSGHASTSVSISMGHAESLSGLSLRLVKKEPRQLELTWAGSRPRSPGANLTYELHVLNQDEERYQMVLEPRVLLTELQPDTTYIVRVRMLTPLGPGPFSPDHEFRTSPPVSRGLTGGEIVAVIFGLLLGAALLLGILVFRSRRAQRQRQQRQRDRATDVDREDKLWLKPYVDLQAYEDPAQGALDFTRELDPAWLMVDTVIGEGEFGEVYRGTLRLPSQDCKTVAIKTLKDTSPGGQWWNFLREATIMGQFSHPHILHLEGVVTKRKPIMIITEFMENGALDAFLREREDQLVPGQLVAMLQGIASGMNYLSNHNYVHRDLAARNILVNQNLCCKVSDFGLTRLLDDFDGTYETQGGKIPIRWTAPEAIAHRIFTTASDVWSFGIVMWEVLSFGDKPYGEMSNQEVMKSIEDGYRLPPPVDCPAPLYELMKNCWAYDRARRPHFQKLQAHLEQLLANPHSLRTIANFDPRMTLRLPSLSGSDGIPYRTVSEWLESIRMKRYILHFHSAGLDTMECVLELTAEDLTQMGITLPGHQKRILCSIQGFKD
Summary of the method: (§1)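 Kinase specificity panel: each Ba/F3 line transformed with one of 24 tyrosine kinases depends on that kinase to grow. Cells were given compound at 1 or 5 µM for 24 h, with DMSO as comparator. Percentage growth was read by ATP-lite luminescence and reported as mean ± SEM.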

[8] = target: Leukocyte tyrosine kinase receptor (Homo sapiens) (UniProt P29376); test: Inhibition of LTK (unknown origin) transfected in mouse Ba/F3 cells at 1 uM after 24 hrs; assay type: cell-based; details: BaF3
Summary of the method: as §1

[9] = target: Receptor tyrosine-protein kinase erbB-2 (Homo sapiens) (UniProt P04626); test: Inhibition of ERBB2 (unknown origin) transfected in mouse Ba/F3 cells at 1 uM after 24 hrs; assay type: cell-based; details: BaF3
Summary of the method: as §1

[10] = target: Proto-oncogene tyrosine-protein kinase Src (Homo sapiens) (UniProt P12931); test: Inhibition of SRC (unknown origin) transfected in mouse Ba/F3 cells at 1 uM after 24 hrs; assay type: cell-based; details: BaF3
[11] = target: Ephrin type-A receptor 5 (Homo sapiens) (UniProt P54756); test: Inhibition of EPHA5 (unknown origin) transfected in mouse Ba/F3 cells at 1 uM after 24 hrs; assay type: cell-based; details: BaF3
Summary of the method: as §1

Chain of Leukocyte tyrosine kinase receptor (Homo sapiens) (P29376 whole entry): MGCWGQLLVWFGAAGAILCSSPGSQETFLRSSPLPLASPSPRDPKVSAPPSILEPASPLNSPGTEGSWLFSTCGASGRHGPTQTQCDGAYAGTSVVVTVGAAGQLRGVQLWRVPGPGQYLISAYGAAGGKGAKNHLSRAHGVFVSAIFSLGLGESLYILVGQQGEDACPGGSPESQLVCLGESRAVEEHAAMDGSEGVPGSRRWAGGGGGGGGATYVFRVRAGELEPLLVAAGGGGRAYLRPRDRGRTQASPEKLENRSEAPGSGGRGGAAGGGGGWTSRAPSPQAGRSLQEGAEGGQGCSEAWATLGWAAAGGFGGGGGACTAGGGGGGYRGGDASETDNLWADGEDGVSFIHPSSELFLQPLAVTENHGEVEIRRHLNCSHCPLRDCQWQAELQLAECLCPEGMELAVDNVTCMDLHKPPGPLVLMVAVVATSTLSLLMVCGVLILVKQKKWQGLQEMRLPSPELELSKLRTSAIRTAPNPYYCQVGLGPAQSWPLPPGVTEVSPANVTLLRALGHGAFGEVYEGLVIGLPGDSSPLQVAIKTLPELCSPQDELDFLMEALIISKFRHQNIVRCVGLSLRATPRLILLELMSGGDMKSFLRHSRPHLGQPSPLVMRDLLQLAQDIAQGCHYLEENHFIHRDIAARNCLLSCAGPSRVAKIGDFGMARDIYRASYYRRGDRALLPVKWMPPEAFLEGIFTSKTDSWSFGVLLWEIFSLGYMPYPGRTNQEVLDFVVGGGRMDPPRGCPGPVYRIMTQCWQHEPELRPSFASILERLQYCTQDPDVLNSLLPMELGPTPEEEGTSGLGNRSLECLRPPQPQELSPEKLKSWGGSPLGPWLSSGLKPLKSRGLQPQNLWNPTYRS
Chain of Receptor tyrosine-protein kinase erbB-2 (Homo sapiens) (P04626 whole entry): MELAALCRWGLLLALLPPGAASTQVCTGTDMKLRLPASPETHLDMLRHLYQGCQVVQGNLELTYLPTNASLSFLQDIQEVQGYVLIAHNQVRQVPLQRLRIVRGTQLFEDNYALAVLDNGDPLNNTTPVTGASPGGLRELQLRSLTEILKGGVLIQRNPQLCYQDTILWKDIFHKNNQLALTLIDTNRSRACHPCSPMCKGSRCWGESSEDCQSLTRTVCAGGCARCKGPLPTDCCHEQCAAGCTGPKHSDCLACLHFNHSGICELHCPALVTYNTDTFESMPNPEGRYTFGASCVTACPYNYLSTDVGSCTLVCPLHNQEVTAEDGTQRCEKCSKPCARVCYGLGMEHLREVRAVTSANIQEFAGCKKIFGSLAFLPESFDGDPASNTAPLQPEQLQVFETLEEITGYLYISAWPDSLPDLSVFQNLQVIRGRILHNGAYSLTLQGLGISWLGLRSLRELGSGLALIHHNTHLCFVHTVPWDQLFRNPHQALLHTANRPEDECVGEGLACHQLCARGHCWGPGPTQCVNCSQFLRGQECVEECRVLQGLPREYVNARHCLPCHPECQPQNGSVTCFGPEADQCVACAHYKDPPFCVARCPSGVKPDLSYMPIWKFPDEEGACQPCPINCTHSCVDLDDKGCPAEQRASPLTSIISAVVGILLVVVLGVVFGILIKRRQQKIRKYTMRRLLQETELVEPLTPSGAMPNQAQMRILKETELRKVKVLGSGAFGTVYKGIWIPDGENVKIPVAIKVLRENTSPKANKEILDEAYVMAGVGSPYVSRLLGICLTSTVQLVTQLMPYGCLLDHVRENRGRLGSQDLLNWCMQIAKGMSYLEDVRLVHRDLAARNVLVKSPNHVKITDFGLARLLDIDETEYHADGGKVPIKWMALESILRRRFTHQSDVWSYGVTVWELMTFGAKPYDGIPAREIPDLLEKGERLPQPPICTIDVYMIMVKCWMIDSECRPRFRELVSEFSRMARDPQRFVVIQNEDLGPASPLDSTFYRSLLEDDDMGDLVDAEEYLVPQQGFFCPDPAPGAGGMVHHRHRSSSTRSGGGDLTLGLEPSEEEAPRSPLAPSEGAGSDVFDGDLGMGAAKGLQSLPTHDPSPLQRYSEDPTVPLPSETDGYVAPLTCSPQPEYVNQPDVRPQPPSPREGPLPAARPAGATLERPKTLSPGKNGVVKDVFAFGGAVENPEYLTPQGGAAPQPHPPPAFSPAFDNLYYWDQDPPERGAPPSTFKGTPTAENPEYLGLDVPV
Chain of Ephrin type-A receptor 5 (Homo sapiens) (P54756 whole entry): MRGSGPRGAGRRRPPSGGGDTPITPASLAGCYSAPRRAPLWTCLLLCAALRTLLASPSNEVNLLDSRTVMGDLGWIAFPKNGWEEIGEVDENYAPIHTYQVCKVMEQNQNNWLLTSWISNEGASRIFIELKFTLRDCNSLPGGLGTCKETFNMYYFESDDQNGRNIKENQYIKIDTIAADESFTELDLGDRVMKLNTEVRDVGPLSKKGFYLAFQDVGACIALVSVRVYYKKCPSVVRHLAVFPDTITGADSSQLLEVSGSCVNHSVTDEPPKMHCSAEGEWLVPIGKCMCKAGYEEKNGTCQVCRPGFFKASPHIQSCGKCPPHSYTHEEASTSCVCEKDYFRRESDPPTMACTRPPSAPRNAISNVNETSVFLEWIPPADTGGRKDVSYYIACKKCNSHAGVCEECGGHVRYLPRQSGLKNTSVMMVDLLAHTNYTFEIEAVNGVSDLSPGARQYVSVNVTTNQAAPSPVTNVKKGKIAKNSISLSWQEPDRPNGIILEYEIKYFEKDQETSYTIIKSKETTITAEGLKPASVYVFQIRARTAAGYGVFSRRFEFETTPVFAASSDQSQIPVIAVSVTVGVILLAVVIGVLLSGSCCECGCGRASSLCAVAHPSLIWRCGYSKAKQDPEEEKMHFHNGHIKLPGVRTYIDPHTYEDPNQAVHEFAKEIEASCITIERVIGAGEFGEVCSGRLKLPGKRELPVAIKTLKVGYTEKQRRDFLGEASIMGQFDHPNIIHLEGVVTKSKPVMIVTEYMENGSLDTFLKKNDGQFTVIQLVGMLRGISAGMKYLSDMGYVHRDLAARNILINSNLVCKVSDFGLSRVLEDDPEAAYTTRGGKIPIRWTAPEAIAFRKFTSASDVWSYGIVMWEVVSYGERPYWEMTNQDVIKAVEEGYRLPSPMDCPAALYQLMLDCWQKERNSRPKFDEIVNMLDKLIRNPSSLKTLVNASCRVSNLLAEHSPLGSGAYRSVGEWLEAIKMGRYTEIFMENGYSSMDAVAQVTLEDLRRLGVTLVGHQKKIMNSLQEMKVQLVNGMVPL
Chain of Proto-oncogene tyrosine-protein kinase Src (Homo sapiens) (P12931 2-536 limits assumed): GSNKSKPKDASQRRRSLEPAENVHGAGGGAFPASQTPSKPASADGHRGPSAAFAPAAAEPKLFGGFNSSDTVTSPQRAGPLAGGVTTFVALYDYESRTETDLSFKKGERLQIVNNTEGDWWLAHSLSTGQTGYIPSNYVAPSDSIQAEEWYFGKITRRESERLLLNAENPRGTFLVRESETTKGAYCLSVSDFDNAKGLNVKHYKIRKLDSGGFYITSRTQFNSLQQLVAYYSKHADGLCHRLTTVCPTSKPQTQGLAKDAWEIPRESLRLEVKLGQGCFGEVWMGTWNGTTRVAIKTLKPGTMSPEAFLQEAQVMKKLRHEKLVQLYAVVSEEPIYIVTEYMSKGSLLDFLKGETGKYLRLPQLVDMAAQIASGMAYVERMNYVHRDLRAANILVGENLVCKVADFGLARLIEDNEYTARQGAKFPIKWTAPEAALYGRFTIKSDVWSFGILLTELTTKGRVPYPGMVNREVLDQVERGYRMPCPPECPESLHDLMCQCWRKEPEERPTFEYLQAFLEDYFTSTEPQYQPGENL

Row | SMILES | pEC50 [1] | inhibition [2] | Activity (BaF3) | inhibition [3] | inhibition [4] | inhibition [5] | inhibition [6] | inhibition [7] | inhibition [8] | inhibition [9] | inhibition [10] | inhibition [11]
1 | Cc1ccc(-n2cnc3cc(Nc4nnc(C)c5ccccc45)ccc32)cc1 | 4.72 | inactive | Active | inactive | inactive |  |  |  |  |  |  | 
2 | COc1ccc(C(=O)Nc2cc(-c3ccccc3)[nH]n2)cc1 | 4.74 |  | Active |  |  | inactive | inactive | inactive | inactive | inactive | inactive | inactive
3 | Cc1cccc(C(=O)Nc2cc(-c3ccc(F)cc3)n[nH]2)c1 | 4.68 |  |  |  |  | inactive | inactive | inactive | inactive | inactive | inactive | inactive
4 | Fc1ccc(-c2n[nH]cc2-c2ccncc2)cc1Cl | 4.80 | Active |  | Active | inactive |  |  |  |  |  |  | 
5 | Cc1ccc(-c2cc(NC(=O)c3ccc(F)cc3)[nH]n2)cc1 | 4.64 |  |  |  |  | inactive | inactive | inactive | inactive | inactive | inactive | inactive

From ChEMBL document CHEMBL2390926, “Identification of novel FLT3 kinase inhibitors” (Eur J Med Chem, 2013)
